Test results as given in ChEMBL document CHEMBL1641407, “Imidazo[4,5-d]thiazolo[5,4-b]pyridine based inhibitors of IKK2: synthesis, SAR, PK/PD and activity in a preclinical model of rheumatoid arthritis” (Bioorg Med Chem Lett, 2011).

Tests used:
[1] = Half life in rat at 2 mg/kg, iv and 10 mg/kg, po; format: ADME, organism-based; settings: in vivo
[2] = molecular target: Death-associated protein kinase 2 (Homo sapiens) (UniProt Q9UIK4); assay: Residual activity at DAPK2 at 10 uM relative to control
Death-associated protein kinase 2 (Homo sapiens), sequence (Q9UIK4 whole entry, looked up): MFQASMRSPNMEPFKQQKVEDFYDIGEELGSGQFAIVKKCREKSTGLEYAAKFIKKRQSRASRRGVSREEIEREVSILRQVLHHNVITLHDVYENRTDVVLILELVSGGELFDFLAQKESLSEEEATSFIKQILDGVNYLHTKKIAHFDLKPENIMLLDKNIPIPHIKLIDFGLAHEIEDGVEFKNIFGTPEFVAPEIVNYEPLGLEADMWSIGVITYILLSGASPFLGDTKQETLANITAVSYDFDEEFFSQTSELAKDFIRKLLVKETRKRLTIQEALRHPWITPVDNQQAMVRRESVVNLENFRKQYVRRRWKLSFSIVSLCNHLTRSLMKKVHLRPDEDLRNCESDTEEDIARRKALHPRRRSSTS

Blood [3] = assay: Antiinflammatory activity in human whole blood assessed as inhibition of LPS-induced TNFalpha release treated for 5 mins before LPS challenge measured after 6 hrs by ELISA; format: functional, tissue-based
Canis familiaris = assay: Total AUC in dog at 2 mg/kg, iv; format: ADME, organism-based, Canis lupus familiaris; parameters: time AUCmax, dose 2 mg/kg, route intravenous; settings: in vivo
Method in brief: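 Dogs received the compound intravenously only, in PEG400:water 80:20. Total plasma exposure (AUC_tot) is reported in nM h.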

Mus musculus [4] = assay: Antiinflammatory activity in po dosed BALB/c mouse assessed as inhibition of LPS-induced TNFalpha release administered for 5 hrs before LPS challenge measured after 6.5 hrs post dose by ELISA; format: functional, organism-based
Method in brief: (§1)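 BALB/c female mice, 6–8 weeks old, n = 7–8 per treatment. Compounds given by oral gavage at 30 and 100 mg/kg in PEG400/HCl/Tween80/water; controls received vehicle alone. Five hours later, E. coli O111:B4 LPS 50 µg/kg ip. Serum collected 90 min after LPS, TNF-α measured by ELISA. Drug exposure sampled 6.5 h post-dose. Mean ± standard error.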

PBMC = assay: Antiinflammatory activity in human PBMC assessed as inhibition of LPS-induced TNFalpha release treated for 5 mins before LPS challenge measured after 6 hrs by ELISA; format: functional, cell-based
Method in brief: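 PBMCs purified from heparinized healthy-volunteer blood by Ficoll-Hypaque gradient and suspended at 5 × 10⁶/mL in RPMI with 10% FBS. Cells preincubated with compound (0.2% DMSO) for 5 min at room temperature. LPS added from a 200 ng/mL stock, then 6 h at 37 °C. Medium TNF-α measured by ELISA. IC50 by linear regression.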

[5] = Half life in dog at 2 mg/kg, iv; format: ADME, organism-based, Canis lupus familiaris; parameters: dose 2 mg/kg, route intravenous; settings: in vivo
Method in brief: (§2)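 Dog pharmacokinetics, iv dosing only, in vehicle PEG400:water 80:20.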

[6] = Volume of distribution at steady state in mouse at 2 mg/kg, iv and 10 mg/kg, po; format: ADME, organism-based; settings: in vivo, read-out: Vdss
[7] = Oral bioavailability in mouse at 10 mg/kg; format: ADME, organism-based; settings: in vivo
Rattus norvegicus = assay: Total AUC in rat at 2 mg/kg, iv and 10 mg/kg, po; format: ADME, organism-based; settings: in vivo
[8] = molecular target: T1, Inhibitor of nuclear factor kappa-B kinase subunit beta (Homo sapiens, UniProt O14920); assay: Inhibition of IKK2
T1 sequence (O14920 whole entry): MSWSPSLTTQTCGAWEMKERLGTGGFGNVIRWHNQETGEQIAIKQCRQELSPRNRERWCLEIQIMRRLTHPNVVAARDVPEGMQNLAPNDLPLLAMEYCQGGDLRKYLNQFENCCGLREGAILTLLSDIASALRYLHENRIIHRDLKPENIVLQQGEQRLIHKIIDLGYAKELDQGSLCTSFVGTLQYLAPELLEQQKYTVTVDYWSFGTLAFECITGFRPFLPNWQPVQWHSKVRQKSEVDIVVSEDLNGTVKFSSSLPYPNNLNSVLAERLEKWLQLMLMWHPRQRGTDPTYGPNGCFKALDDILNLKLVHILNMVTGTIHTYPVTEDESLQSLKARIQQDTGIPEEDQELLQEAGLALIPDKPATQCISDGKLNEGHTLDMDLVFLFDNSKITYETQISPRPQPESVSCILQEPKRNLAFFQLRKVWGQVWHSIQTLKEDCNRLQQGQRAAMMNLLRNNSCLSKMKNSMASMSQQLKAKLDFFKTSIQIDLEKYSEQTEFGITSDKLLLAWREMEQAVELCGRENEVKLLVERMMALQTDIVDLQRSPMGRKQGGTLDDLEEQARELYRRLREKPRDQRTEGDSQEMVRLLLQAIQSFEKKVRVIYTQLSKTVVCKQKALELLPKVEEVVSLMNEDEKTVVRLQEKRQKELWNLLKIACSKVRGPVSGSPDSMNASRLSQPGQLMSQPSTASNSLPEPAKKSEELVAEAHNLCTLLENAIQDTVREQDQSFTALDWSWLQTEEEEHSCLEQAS
Method in brief: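 IKK-2 added at room temperature to 50 µg/mL GST-IκBα with ATP in 25 mM Tris·HCl, pH 7.5, containing MgCl₂, phosphate salts, NaCl, KCl, 1 mM DTT, 5% glycerol and BSA. Stopped after 60 min with 33 mM EDTA. Phospho-IκBα read by fluorescence-polarization competition between an anti-phospho-IκBα antibody and a fluorescein-labelled phosphopeptide.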

[9] = Half life in mouse at 2 mg/kg, iv and 10 mg/kg, po; format: ADME, organism-based; settings: in vivo
[10] = Cmax in mouse at 2 mg/kg, iv and 10 mg/kg, po; format: ADME, organism-based; settings: in vivo
[11] = Clearance in rat at 2 mg/kg, iv and 10 mg/kg, po; format: ADME, organism-based; settings: in vivo
Mus musculus [12] = assay: Antiarthritic activity in mouse assessed as decrease in collagen-induced arthritis at 60 mg/kg, po BID administered at time of second collagen challenge on day 25 measured on day 42; format: functional
Method in brief: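 Collagen-induced arthritis in mice, n = 14–15 per group. Collagen priming injection on day 1, second collagen injection on day 25. Dosing 60 mg/kg by oral gavage twice daily, or vehicle, starting at the second injection. Read-out is the average gross clinical score per treatment group.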

[13] = Mean residence time in mouse at 2 mg/kg, iv and 10 mg/kg, po; format: ADME, organism-based; settings: in vivo
Mus musculus [14] = assay: Antiinflammatory activity in BALB/c mouse assessed as inhibition of LPS-induced TNFalpha release at 100 mg/kg, po administered for 5 hrs before LPS challenge measured after 6.5 hrs post dose by ELISA; format: functional; method in brief: as §1
[15] = Tmax in rat at 2 mg/kg, iv and 10 mg/kg, po; format: ADME, organism-based; settings: in vivo
[16] = Mean residence time in rat at 2 mg/kg, iv and 10 mg/kg, po; format: ADME, organism-based; settings: in vivo
Blood [17] = assay: Antiinflammatory activity in mouse whole blood assessed as inhibition of LPS-induced TNFalpha release treated for 5 mins before LPS challenge measured after 6 hrs by ELISA; format: functional, tissue-based
[18] = molecular target: Mitogen-activated protein kinase 10 (Homo sapiens) (UniProt P53779); assay: Residual activity at JNK3 at 10 uM relative to control
Mitogen-activated protein kinase 10 (Homo sapiens), sequence (P53779 whole entry): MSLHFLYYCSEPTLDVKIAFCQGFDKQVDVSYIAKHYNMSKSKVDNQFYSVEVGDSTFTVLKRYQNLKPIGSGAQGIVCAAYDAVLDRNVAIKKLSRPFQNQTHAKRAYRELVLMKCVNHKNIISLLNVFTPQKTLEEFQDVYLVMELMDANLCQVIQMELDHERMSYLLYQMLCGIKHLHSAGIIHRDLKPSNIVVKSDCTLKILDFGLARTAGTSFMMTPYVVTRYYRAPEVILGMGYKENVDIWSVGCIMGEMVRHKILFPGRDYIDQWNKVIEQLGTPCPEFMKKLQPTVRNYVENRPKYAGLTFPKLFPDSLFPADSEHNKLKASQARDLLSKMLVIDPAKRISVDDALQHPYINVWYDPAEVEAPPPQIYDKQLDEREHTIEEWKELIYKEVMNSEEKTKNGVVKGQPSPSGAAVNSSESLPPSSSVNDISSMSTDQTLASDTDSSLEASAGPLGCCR

Mus musculus [19] = assay: Total AUC in mouse at 2 mg/kg, iv and 10 mg/kg, po; format: ADME, organism-based; settings: in vivo
[20] = Tmax in mouse at 2 mg/kg, iv and 10 mg/kg, po; format: ADME, organism-based; settings: in vivo
[21] = Clearance in dog at 2 mg/kg, iv; format: ADME, organism-based, Canis lupus familiaris; parameters: dose 2 mg/kg, route intravenous; settings: in vivo; method in brief: as §2
[22] = Cmax in rat at 2 mg/kg, iv and 10 mg/kg, po; format: ADME, organism-based; settings: in vivo
[23] = Clearance in mouse at 2 mg/kg, iv and 10 mg/kg, po; format: ADME, organism-based; settings: in vivo
[24] = Oral bioavailability in rat at 10 mg/kg; format: ADME, organism-based; settings: in vivo

half-life [1]: 36 min
IC50 (Blood [3]): 2000 nM
AUC (Canis familiaris): 1980 nM
half-life [5]: 42 min
Vd [6]: 1.5 L/kg
bioavailability [7]: 57%
AUC (Rattus norvegicus): 4.63 µM
IC50 [8]: 19 nM
half-life [9]: 114 min
Cmax [10]: 1330 nM
clearance [11]: 63 mL/min/kg
MRT [13]: 2.9 h
Tmax [15]: 2 h
MRT [16]: 2.1 h
IC50 (Blood [17]): 1000 nM
residual activity [18]: < 10%
AUC (Mus musculus [19]): 3000 nM
Tmax [20]: 30 min
clearance [21]: 43 mL/min/kg
Cmax [22]: 1650 nM
clearance [23]: 62 mL/min/kg
bioavailability [24]: 88%
SMILES: CCNc1nc2sc(-c3cccc([C@H](C)NC(C)=O)c3)nc2c2c1ncn2C
residual activity [2]: < 10%
inhibition (Mus musculus [4]): Dose-dependent effect
IC50 (PBMC): 220 nM
inhibition in vivo at 60 mg/kg (Mus musculus [12]): 80%
inhibition in vivo at 100 mg/kg (Mus musculus [14]): 75%
